# High-throughput results (PubChem BioAssay)
# INS-1E rescue = preserves ATP levels in cytokine-treated INS-1E cells; hit rate 0.1% among 20,000; protection from cytokine-induced ATP loss, % at 10 µM; INS-1E cytokine-induced death, ATP luminescence, 48 h; normalised: neutral wells 0, positive control 100;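 active = mean replicate protection from cytokine-induced ATP loss at least 50% and at least 75% of replicates each reaching 50%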
#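 Test system: INS-1E rat cells | Quantity: 8000 cells per well | Medium: Phenol-red-free RPMI with 5% fetal bovine serum | Reagent: Cytokine cocktail of IFN-γ, TNF-α and IL-1β | Doses: One compound concentration, pin transfer | Timing: 48 h co-treatment, 10 min post-lysis read | Technique: Luminescent ATP assay (CellTiter-Glo)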
# T cruzi HTS = blocks T. cruzi growth inside host cells. activity score (inhibition), % at 5.01 µM. intracellular Trypanosoma cruzi in host cells, plate reader. hit rate 4.9% among 22,000; in the data active = activity score above about 55%;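 also: parasites and compound incubated about four days before reading; 0% = median of neutral control wells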
# A1 apoptosis 2 = blocks A1, raising caspase activity | caspase activation, % (concentration not given with the values) | MEF A1-2A-BIM cells, caspase-Glo luminescence, 3 h; percent of clofoctol response, DMSO zero | 24,000 tested, under 10 active | AID 2465; in the data active = caspase activation above about 5.9%
#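 Material: mouse embryonic fibroblasts co-expressing A1 and BIM (A1-2A-BIM), primed for A1 dependence / Quantity: 2500 cells/well / Buffer or medium: RPMI-1640 growth medium with 10% FBS / Doses: 50 nL compound per well, pinned / Schedule: 3 h compound exposure at 37 °C / Signal: Caspase-Glo luminescence (DEVD substrate) / Measure: Caspase-3/7 activation, seen as rise in luminescence signal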
# The depositor's hits bear a star; nt = no result given. The sample as a whole holds a higher share of hits than the screen did.
SMILES,INS-1E rescue,T cruzi HTS,A1 apoptosis 2
COC(=O)CCCCCCC(=O)N/N=C/[C@H](O)[C@@H](O)[C@H](O)CO,-5,-4,0
O=C(O)CCCCCCC(=O)N/N=C/c1cccnc1,11,-12,0
Cc1ccc(S(=O)(=O)N(C)C[C@H]2Oc3ccc(NS(=O)(=O)c4ccccc4)cc3C(=O)N([C@@H](C)CO)C[C@@H]2C)cc1,-5,6,2
Cc1ccc(S(=O)(=O)Nc2ccc3c(c2)C(=O)N([C@H](C)CO)C[C@@H](C)[C@@H](CN(C)Cc2ccc4c(c2)OCO4)O3)cc1,-4,8,-1
O=C(N/N=C/c1cc(Br)c(O)c(Br)c1)c1ccccc1O,-57,-13,nt
C[C@H](CO)N1C[C@H](C)[C@H](CN(C)C)Oc2c(NC(=O)Nc3ccc(C(F)(F)F)cc3)cccc2C1=O,-5,81*,0
COc1ccc([Si](C)(C)[C@H]2[C@H](CCO)O[C@@]3(C(=O)N(c4ccccc4)c4ccccc43)[C@@H]2C)cc1,nt,nt,-1
C[C@H](CO)N1C[C@H](C)[C@@H](CN(C)Cc2ccc(-c3ccccc3)cc2)Oc2ccc(NC(=O)Nc3ccc(C(F)(F)F)cc3)cc2C1=O,-20,23,nt
C[C@@H]1CCCCO[C@H](CN(C)C(=O)Nc2ccc(C(F)(F)F)cc2)[C@@H](C)CN([C@H](C)CO)C(=O)c2cc(NC(=O)NC3CCCCC3)ccc2O1,-4,68*,nt
COc1ccc(S(=O)(=O)N(C)C[C@@H]2Oc3c(NC(=O)Nc4ccc(C(F)(F)F)cc4)cccc3C(=O)N([C@@H](C)CO)C[C@@H]2C)cc1,-59,61*,0
C[C@@H]1CN([C@H](C)CO)C(=O)c2cccc(NC(=O)C3CC3)c2O[C@@H]1CN(C)C,10,-8,1
C[C@@H]1CN([C@H](C)CO)C(=O)Cc2cc(NC(=O)CCCCCC(=O)Nc3ccccc3N)ccc2O[C@@H]1CN(C)Cc1ccc(Cl)c(Cl)c1,-2,66*,nt
C[C@@H]1CN([C@@H](C)CO)C(=O)Cc2cc(NS(=O)(=O)c3ccc(F)cc3)ccc2O[C@@H]1CN(C)Cc1ccccc1,-8,40,nt
Cc1ccc(S(=O)(=O)Nc2ccc3c(c2)C(=O)N([C@H](C)CO)C[C@H](C)[C@H](CN(C)S(=O)(=O)c2ccccc2)O3)cc1,nt,74*,-1
C[C@@H]1CN([C@@H](C)CO)C(=O)c2cccc(NC(=O)c3nc4ccccc4s3)c2O[C@@H]1CN(C)Cc1ccc(C(=O)O)cc1,7,-2,nt
C[C@H]1CN([C@@H](C)CO)C(=O)c2cc(NC(=O)Nc3cccc4ccccc34)ccc2O[C@@H]1CN(C)Cc1ccc2c(c1)OCO2,-20,3,1
O=C(CCCCCCC(=O)Nc1ccccc1O)N/N=C/c1ccc(S(=O)(=O)O)o1,4,-6,1
C[C@H](CO)N1C[C@H](C)[C@@H](CN(C)C(=O)Nc2cccc3ccccc23)Oc2c(NC(=O)Nc3ccc(C(F)(F)F)cc3)cccc2C1=O,-8,61*,nt
C[C@@H]1CN([C@H](C)CO)C(=O)Cc2cc(NS(=O)(=O)c3ccc(Cl)cc3)ccc2O[C@@H]1CN(C)Cc1ccncc1,0,76*,1
C[C@@H]1CN([C@H](C)CO)C(=O)Cc2cc(NC(=O)Cc3cn(C)c4ccccc34)ccc2O[C@@H]1CN(C)Cc1ccc(C(=O)O)cc1,2,-5,0
O=C(N/N=C/c1ccccc1C(=O)O)c1ccccn1,-13,1,-13
C[C@H]1CN([C@@H](C)CO)C(=O)Cc2cc(NS(=O)(=O)c3ccc(Cl)cc3)ccc2O[C@@H]1CN(C)CC1CCCCC1,-12,53,0
COc1cc(/C=N/NC(=O)c2ccccn2)ccc1O,6,-7,-8
C[C@H]1CN([C@@H](C)CO)C(=O)Cc2cc(NC(=O)Nc3ccc4c(c3)OCO4)ccc2O[C@@H]1CN(C)Cc1ccc(C(=O)Nc2ccccc2N)cc1,-10,56*,0
C[C@@H]1CN([C@H](C)CO)C(=O)Cc2cc(NC(=O)CCCCCC(=O)Nc3ccccc3N)ccc2O[C@@H]1CN(C)Cc1ccc(-c2ccccc2)cc1,5,-28,nt
C[C@@H]1CN([C@H](C)CO)C(=O)Cc2cc(NC(=O)CCCCCC(=O)Nc3ccccc3N)ccc2O[C@@H]1CN(C)C(=O)Nc1cccc2ccccc12,10,-37,1
C[C@H]1CN([C@@H](C)CO)C(=O)Cc2cc(NC(=O)Nc3ccc(F)cc3)ccc2O[C@H]1CN(C)Cc1ccccc1,-10,25,1
C[C@H](CO)N1C[C@H](C)[C@@H](CN(C)Cc2ccc(C(=O)Nc3ccccc3N)cc2)Oc2ccc(NC(=O)Cn3cnnn3)cc2C1=O,-11,69*,nt
